For experiment [1], the target named is T1, Proprotein convertase subtilisin/kexin type 6 (Homo sapiens, UniProt P29122).
T1 sequence (P29122 whole entry): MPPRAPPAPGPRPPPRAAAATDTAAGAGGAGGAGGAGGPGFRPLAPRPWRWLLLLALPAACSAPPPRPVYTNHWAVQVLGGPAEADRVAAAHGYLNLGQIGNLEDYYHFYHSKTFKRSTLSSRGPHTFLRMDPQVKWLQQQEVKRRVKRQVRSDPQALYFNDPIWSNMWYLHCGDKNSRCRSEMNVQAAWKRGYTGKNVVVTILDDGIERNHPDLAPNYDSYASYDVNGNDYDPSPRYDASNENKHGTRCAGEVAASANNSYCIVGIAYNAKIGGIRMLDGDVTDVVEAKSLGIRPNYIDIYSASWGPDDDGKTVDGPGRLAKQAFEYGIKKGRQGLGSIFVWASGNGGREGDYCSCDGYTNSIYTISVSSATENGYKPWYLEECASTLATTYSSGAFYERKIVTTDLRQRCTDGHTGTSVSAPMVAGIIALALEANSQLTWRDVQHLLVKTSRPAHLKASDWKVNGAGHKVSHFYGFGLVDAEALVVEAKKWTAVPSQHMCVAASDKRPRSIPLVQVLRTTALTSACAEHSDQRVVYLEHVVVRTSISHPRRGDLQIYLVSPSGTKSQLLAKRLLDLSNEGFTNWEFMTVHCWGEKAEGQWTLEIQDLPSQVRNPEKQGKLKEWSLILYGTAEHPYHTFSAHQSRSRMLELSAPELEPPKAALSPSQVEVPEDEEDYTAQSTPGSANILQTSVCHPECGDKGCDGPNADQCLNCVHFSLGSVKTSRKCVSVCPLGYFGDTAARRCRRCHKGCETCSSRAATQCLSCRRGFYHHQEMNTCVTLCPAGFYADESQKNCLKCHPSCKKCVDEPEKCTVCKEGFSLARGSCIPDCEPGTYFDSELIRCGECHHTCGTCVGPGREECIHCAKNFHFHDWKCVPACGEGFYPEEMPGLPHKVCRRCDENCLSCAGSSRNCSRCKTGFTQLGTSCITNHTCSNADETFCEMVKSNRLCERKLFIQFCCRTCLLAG
Kind of experiment: Inhibition of recombinant human PACE4 expressed in drosophila S2 cells using pyrGlu-Arg-Thr-Lys-Arg-7-amido-4-methylcoumarin as substrate after 60 mins by spectrofluorometry method. In kind it is cell-based. An outline of the steps:
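Human recombinant purified PACE4 at 2 units/100 µL (20.18 nM), in 20 mM BisTris pH 6.5, 1 mM CaCl2, 1.8 mg/mL BSA. Substrate 100 µM, KM 4.035 µM. Inhibitor 1 nM to 10 µM; 60 min at 37°C. Fluorescence ex 370 / em 460 nm. Ki by Morrison tight-binding equation; three independent experiments, mean ± SD.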

For experiment [2], the species on record is Homo sapiens. Description: Selectivity index, ratio of Ki for recombinant human furin expressed in drosophila S2 cells to Ki for recombinant human PACE4 expressed in drosophila S2 cells. Type of experiment: cell-based. Put shortly: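 Ratio Ki(furin)/Ki(PACE4). […] PACE4 buffer was BisTris pH 6.5; furin buffer was HEPES pH 7.5, or BisTris pH 6.5 for His peptides. Ki fitted by Morrison equation from three independent experiments.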

For experiment [3], the target named is Furin (Homo sapiens, UniProt P09958). Description: Inhibition of recombinant human furin expressed in drosophila S2 cells using pyrGlu-Arg-Thr-Lys-Arg-7-amido-4-methylcoumarin as substrate after 60 mins by spectrofluorometry method. Type of experiment: cell-based. An outline of the steps: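 Human recombinant purified furin at 2 units/100 µL (0.54 nM), in 100 mM HEPES pH 7.5, 1 mM CaCl2, 1 mM β-mercaptoethanol, 1.8 mg/mL BSA. His-containing peptides run instead in 20 mM BisTris pH 6.5 with the same additives. Substrate 100 µM, KM 5.04 µM. Inhibitor 1 nM to 10 µM; 60 min at 37°C. Fluorescence ex 370 / em 460 nm. Ki by Morrison equation; triplicate experiments, mean ± SD.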

Experiment [4] deals with DU-145. Description: Antiproliferative activity against human DU145 cells assessed as reduction in metabolic activity at 25 to 100 uM after 72 hrs by MTT assay. In kind it is functional, cell-based. An outline of the steps: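 First-pass MTT screen of each library peptide on DU145 cells (RPMI 1640, 5% FBS, 1500 cells/well, poly-L-lysine plates). Peptides added 24 h after seeding at 25, 50 and 100 µM in fresh serum medium for 72 h. MTT 1 mg/mL for 4 h; 2-propanol HCl solubilisation. Activity normalised to water vehicle. Mean ± SEM of at least two independent experiments.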
For orientation: Formazan colour is commonly taken as a measure of viable cells.

Active and inactive are the calls of the source. No rule for the calls is given here. Peptide text beside a SMILES is read from it. * marks the point of attachment. NH(4-amidinobenzyl) = N=C(N)c1ccc(CN*)cc1

Sequence of Furin (P09958 whole entry): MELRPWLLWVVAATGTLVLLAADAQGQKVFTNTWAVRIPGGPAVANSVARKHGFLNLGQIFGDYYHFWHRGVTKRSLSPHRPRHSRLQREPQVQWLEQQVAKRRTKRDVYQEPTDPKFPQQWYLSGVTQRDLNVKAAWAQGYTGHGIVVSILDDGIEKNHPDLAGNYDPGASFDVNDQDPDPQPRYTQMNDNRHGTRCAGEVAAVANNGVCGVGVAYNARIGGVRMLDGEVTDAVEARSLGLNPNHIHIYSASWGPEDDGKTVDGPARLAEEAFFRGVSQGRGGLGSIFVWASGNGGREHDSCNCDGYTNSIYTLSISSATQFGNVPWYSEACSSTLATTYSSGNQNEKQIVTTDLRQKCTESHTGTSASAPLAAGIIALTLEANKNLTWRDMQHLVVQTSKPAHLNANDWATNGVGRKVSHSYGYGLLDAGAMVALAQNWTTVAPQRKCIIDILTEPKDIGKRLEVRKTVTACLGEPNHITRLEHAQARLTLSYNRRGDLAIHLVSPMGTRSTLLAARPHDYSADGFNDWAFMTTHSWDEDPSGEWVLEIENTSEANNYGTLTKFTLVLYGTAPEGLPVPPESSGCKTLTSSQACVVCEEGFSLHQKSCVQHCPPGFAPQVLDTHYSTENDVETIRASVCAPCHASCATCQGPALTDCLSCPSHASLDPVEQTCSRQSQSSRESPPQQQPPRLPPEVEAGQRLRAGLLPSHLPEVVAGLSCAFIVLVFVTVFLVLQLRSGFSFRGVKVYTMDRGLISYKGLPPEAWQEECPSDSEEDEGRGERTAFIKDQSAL

Take `CSCC[C@H](NC(=O)[C@H](CC(C)C)NC(C)=O)C(=O)N[C@@H](CC(C)C)C(=O)N[C@@H](CC(C)C)C(=O)N[C@@H](CCCNC(=N)N)C(=O)N[C@H](C(=O)N[C@@H](CCCCN)C(=O)NCc1ccc(C(=N)N)cc1)C(C)C` (Ac-LMLLRVK-{NH(4-amidinobenzyl)}): the figures for the Ki in experiment [1] and in experiment [3] were 5 nM and 3 nM, respectively. Moreover, the Ratio Ki in experiment [2] stood at 0.6. The result in experiment [4] was inactive.
The matching figures for `CSCC[C@H](NC(=O)[C@H](CC(C)C)NC(=O)[C@H](CC(C)C)NC(=O)[C@H](CC(C)C)NC(C)=O)C(=O)N[C@@H](CCCNC(=N)N)C(=O)N[C@H](C(=O)N[C@@H](CCCCN)C(=O)NCc1ccc(C(=N)N)cc1)C(C)C` (Ac-LLLMRVK-{NH(4-amidinobenzyl)}): 3.7 nM, 3.4 nM, 0.9 and “inactive”.
For `CC(=O)N[C@@H](CC(C)C)C(=O)N[C@@H](CC(C)C)C(=O)N[C@@H](CO)C(=O)N[C@@H](CC(C)C)C(=O)N[C@@H](CCCNC(=N)N)C(=O)N[C@H](C(=O)N[C@@H](CCCCN)C(=O)NCc1ccc(C(=N)N)cc1)C(C)C` (Ac-LLSLRVK-{NH(4-amidinobenzyl)}), the values for the Ki in experiment [1] and in experiment [3] were 36 nM and 15 nM, respectively. Besides, the Ratio Ki in experiment [2] was found to be 0.4. The outcome in experiment [4] was inactive.
In the case of `CC(=O)N[C@@H](CC(C)C)C(=O)N[C@@H](CCCNC(=N)N)C(=O)N[C@@H](CC(C)C)C(=O)N[C@@H](CC(C)C)C(=O)N[C@@H](CCCNC(=N)N)C(=O)N[C@H](C(=O)N[C@@H](CCCCN)C(=O)NCc1ccc(C(=N)N)cc1)C(C)C` (Ac-LRLLRVK-{NH(4-amidinobenzyl)}), the values for the Ki in experiment [1] and in experiment [3] were 0.4 nM and 0.5 nM, respectively. Besides, the Ratio Ki in experiment [2] is 1.3. Besides, the result in experiment [4] was inactive.
As to `CC(=O)N[C@@H](CC(C)C)C(=O)N[C@@H](CC(C)C)C(=O)N[C@@H](CCCNC(=N)N)C(=O)N[C@@H](CC(C)C)C(=O)N[C@@H](CCCNC(=N)N)C(=O)N[C@H](C(=O)N[C@@H](CCCCN)C(=O)NCc1ccc(C(=N)N)cc1)C(C)C` (Ac-LLRLRVK-{NH(4-amidinobenzyl)}), the values for the Ki in experiment [1] and in experiment [3] were 0.9 nM and 0.5 nM, respectively. Besides, in experiment [2], the Ratio Ki was 0.6. Also, in experiment [4], the result was inactive.
The matching figures for `CC(=O)N[C@@H](CCCNC(=N)N)C(=O)N[C@@H](CC(C)C)C(=O)N[C@@H](CC(C)C)C(=O)N[C@@H](CC(C)C)C(=O)N[C@@H](CCCNC(=N)N)C(=O)N[C@H](C(=O)N[C@@H](CCCCN)C(=O)NCc1ccc(C(=N)N)cc1)C(C)C` (Ac-RLLLRVK-{NH(4-amidinobenzyl)}): 0.6 nM, 1.1 nM, 1.8 and “inactive”.
The corresponding values for `CC(=O)N[C@@H](CC(C)C)C(=O)N[C@@H](CC(C)C)C(=O)N[C@@H](CC(C)C)C(=O)N[C@@H](CCCCN)C(=O)N[C@@H](CCCNC(=N)N)C(=O)N[C@H](C(=O)N[C@@H](CCCCN)C(=O)NCc1ccc(C(=N)N)cc1)C(C)C` (Ac-LLLKRVK-{NH(4-amidinobenzyl)}) are 2 nM, 0.9 nM, 0.5 and “inactive”.
For `CC(=O)N[C@@H](CC(C)C)C(=O)N[C@@H](CC(C)C)C(=O)N[C@@H](CCC(=O)O)C(=O)N[C@@H](CC(C)C)C(=O)N[C@@H](CCCNC(=N)N)C(=O)N[C@H](C(=O)N[C@@H](CCCCN)C(=O)NCc1ccc(C(=N)N)cc1)C(C)C` (Ac-LLELRVK-{NH(4-amidinobenzyl)}), the results for the Ki in experiment [1] and in experiment [3] were 60 nM and 50 nM, respectively. Besides, the Ratio Ki in experiment [2] stood at 0.8. Also, the result in experiment [4] was inactive.
Consider `CC(=O)N[C@@H](CC(C)C)C(=O)N[C@@H](CC(C)C)C(=O)N1CCC[C@H]1C(=O)N[C@@H](CC(C)C)C(=O)N[C@@H](CCCNC(=N)N)C(=O)N[C@H](C(=O)N[C@@H](CCCCN)C(=O)NCc1ccc(C(=N)N)cc1)C(C)C` (Ac-LLPLRVK-{NH(4-amidinobenzyl)}), for which the figures for the Ki in experiment [1] and in experiment [3] were 4 nM and 1.4 nM, respectively. Moreover, in experiment [2], the Ratio Ki was found to be 0.4. For the same molecule, the outcome in experiment [4] was inactive.
The corresponding values for `CC(=O)N[C@@H](CC(C)C)C(=O)N[C@@H](Cc1cnc[nH]1)C(=O)N[C@@H](CC(C)C)C(=O)N[C@@H](CC(C)C)C(=O)N[C@@H](CCCNC(=N)N)C(=O)N[C@H](C(=O)N[C@@H](CCCCN)C(=O)NCc1ccc(C(=N)N)cc1)C(C)C` (Ac-LHLLRVK-{NH(4-amidinobenzyl)}) are 3 nM, 4.7 nM, 1.6 and “inactive”.
The corresponding values for `CC(=O)N[C@@H](CC(C)C)C(=O)N[C@@H](CC(C)C)C(=O)N[C@@H](CC(C)C)C(=O)N[C@@H](Cc1cnc[nH]1)C(=O)N[C@@H](CCCNC(=N)N)C(=O)N[C@H](C(=O)N[C@@H](CCCCN)C(=O)NCc1ccc(C(=N)N)cc1)C(C)C` (Ac-LLLHRVK-{NH(4-amidinobenzyl)}) are 0.4 nM, 0.9 nM, 2.3 and “inactive”.
`CC(=O)N[C@@H](CC(C)C)C(=O)N[C@@H](CC(C)C)C(=O)N[C@@H](CC(C)C)C(=O)N[C@@H](CCC(=O)O)C(=O)N[C@@H](CCCNC(=N)N)C(=O)N[C@H](C(=O)N[C@@H](CCCCN)C(=O)NCc1ccc(C(=N)N)cc1)C(C)C` (Ac-LLLERVK-{NH(4-amidinobenzyl)}): the Ki – broadly, the equilibrium dissociation constant of an inhibitor or competing ligand from its target – in experiment [1] was 46 nM; in experiment [3] it was 38 nM. The Ratio Ki in experiment [2] is 0.8. Moreover, the outcome in experiment [4] was inactive.
The matching figures for `CC(=O)N[C@@H](CC(C)C)C(=O)N[C@@H](CC(C)C)C(=O)N[C@@H](CC(C)C)C(=O)N[C@@H](CCCNC(=N)N)C(=O)N[C@@H](CCCNC(=N)N)C(=O)N[C@H](C(=O)N[C@@H](CCCCN)C(=O)NCc1ccc(C(=N)N)cc1)C(C)C` (Ac-LLLRRVK-{NH(4-amidinobenzyl)}): 0.2 nM, 0.7 nM, 3.5 and “inactive”.
The matching figures for `CC(=O)N[C@@H](CC(C)C)C(=O)N[C@@H](CC(C)C)C(=O)N[C@@H](CC(N)=O)C(=O)N[C@@H](CC(C)C)C(=O)N[C@@H](CCCNC(=N)N)C(=O)N[C@H](C(=O)N[C@@H](CCCCN)C(=O)NCc1ccc(C(=N)N)cc1)C(C)C` (Ac-LLNLRVK-{NH(4-amidinobenzyl)}): 18 nM, 13 nM, 0.7 and “inactive”.
For `CC(=O)N[C@@H](CC(C)C)C(=O)N[C@@H](CC(C)C)C(=O)N[C@@H](CC(C)C)C(=O)N[C@@H](Cc1ccc(O)cc1)C(=O)N[C@@H](CCCNC(=N)N)C(=O)N[C@H](C(=O)N[C@@H](CCCCN)C(=O)NCc1ccc(C(=N)N)cc1)C(C)C` (Ac-LLLYRVK-{NH(4-amidinobenzyl)}), the figures for the Ki in experiment [1] and in experiment [3] were 2 nM and 3.1 nM, respectively. Also, in experiment [2], the Ratio Ki turned out to be 1.6. The result in experiment [4] was inactive.

The values above are taken from ChEMBL document CHEMBL4049407, “Positional Scanning Identifies the Molecular Determinants of a High Affinity Multi-Leucine Inhibitor for Furin and PACE4” (J Med Chem, 2017).
